The values that follow come from ChEMBL document CHEMBL1135760, “Anilinoquinazoline inhibitors of fructose 1,6-bisphosphatase bind at a novel allosteric site: synthesis, in vitro characterization, and X-ray crystallography” (J Med Chem, 2002).

Experiment [1] concerns the target T1, Fructose-1,6-bisphosphatase 1 (Rattus norvegicus, UniProt P19112).
T1 sequence (P19112 whole entry): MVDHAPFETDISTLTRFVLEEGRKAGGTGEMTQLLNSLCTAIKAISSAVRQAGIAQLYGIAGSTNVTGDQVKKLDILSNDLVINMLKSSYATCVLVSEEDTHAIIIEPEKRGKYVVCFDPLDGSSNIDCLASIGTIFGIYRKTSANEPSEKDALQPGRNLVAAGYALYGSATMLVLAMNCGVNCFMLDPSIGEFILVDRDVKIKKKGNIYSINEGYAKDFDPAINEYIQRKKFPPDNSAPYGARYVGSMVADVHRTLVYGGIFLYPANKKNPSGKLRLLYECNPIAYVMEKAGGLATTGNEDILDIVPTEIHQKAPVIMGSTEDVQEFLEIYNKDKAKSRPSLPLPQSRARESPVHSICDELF
The experiment is described as follows: Concentration required for 50% Inhibition against (F16BP) Fructose-1,6-bisphosphatase in rat wild type enzyme using malachite green assay. In a few lines:
(§1)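 Recombinant rat liver F16BPase (wild type or Gln50Lys/Gln55His double, Gln50Lys or Gln55His single mutants), expressed in E. coli BL21(DE3) and purified, 40 ng/well. Enzyme added to substrate plus compound with no preincubation. Final buffer was 50 mM HEPES pH 7.2, 100 mM KCl, 2 mM MgCl2, 2 mM EGTA, 1 mM DTT, 500 μM fructose-1,6-bisphosphate. Incubation 40 min at room temperature. Released phosphate read at 620 nm with ammonium molybdate/malachite green. Means of ≥3 experiments. Dose-response tested up to 10 μM.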

Experiment [2] concerns the target Fructose-1,6-bisphosphatase 1 (Rattus norvegicus, UniProt P19112, Q51K/Q56H). Description: Concentration required for 50% Inhibition against (F16BP) Fructose-1,6-bisphosphatase in rat double mutant (Gln50Lys Gln55His) enzyme using malachite green assay. In a few lines: as §1
Experiment [3] has as its target Fructose-1,6-bisphosphatase 1 (Rattus norvegicus, UniProt P19112, Q51K). Description: Concentration required for 50% Inhibition against (F16BP) Fructose-1,6-bisphosphatase in rat single mutant (Gln50Lys) enzyme using malachite green assay. The method, boiled down:
as §1

For experiment [4], the target named is T2, Fructose-1,6-bisphosphatase 1 (Rattus norvegicus, UniProt P19112, Q56H). The experiment is described as follows: Concentration required for 50% Inhibition against (F16BP) Fructose-1,6-bisphosphatase in rat single mutant (Gln55His) enzyme using malachite green assay. The method, boiled down:
as §1

The nature of experiment [5]: Inhibition of human recombinant wild type fructose-1,6-bisphosphatase (F16BP).
Experiment [6] has as its target T2, Fructose-1,6-bisphosphatase 1. Description: Concentration required for 50% Inhibition against (F16BP) Fructose-1,6-bisphosphatase in rat single mutant(Gln55His) enzyme using malachite green assay. The method, boiled down: as §1

Chain of Fructose-1,6-bisphosphatase 1 (Rattus norvegicus, UniProt P19112, Q51K/Q56H) (P19112 2-363 Q51K/Q56H limits assumed): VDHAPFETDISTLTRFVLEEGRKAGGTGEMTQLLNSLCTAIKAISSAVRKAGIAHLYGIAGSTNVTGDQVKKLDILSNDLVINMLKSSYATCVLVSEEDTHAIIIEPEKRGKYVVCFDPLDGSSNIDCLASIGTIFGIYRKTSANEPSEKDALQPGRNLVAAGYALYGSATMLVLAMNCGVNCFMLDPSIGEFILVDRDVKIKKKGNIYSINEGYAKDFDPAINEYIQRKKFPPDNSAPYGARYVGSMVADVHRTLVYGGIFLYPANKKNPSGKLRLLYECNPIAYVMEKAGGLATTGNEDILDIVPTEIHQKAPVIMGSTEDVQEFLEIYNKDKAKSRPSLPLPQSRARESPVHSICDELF
T2 sequence (P19112 2-363 Q56H limits assumed): as the sequence (P19112 2-363 Q51K/Q56H limits assumed) above, with K50Q counted along it
Chain of Fructose-1,6-bisphosphatase 1 (Rattus norvegicus, UniProt P19112, Q51K) (P19112 2-363 Q51K limits assumed): as the sequence (P19112 2-363 Q51K/Q56H limits assumed) above, with H55Q counted along it

In general, IC50 refers to the concentration at which inhibition is half-maximal. Regarding `CCOc1cc2ncnc(Nc3cccc(-c4csc(CO)n4)c3)c2cc1OCC`, the IC50 in experiment [1] is above 10 µM; in experiment [2], 340 nM; in experiment [3], above 10 µM; in experiment [4], 2900 nM.

As to `CCOc1cc2ncnc(Nc3cccc(-c4csc(C(N)=O)n4)c3)c2cc1OCC`, the IC50 is above 10 µM in experiment [1]; 520 nM in experiment [2]; above 10 µM in experiment [3]; 930 nM in experiment [5]; 3000 nM in experiment [4].

For the molecule `CCOc1cc2ncnc(Nc3cccc(-c4csc(C)n4)c3)c2cc1OCC`, the IC50 in experiment [1] is above 10 µM; in experiment [2], 790 nM; in experiment [3], above 10 µM; in experiment [5] it was 640 nM; in experiment [6], 3.8 µM.
